IC50 and solubility data for 42 molecules are collected here from ChEMBL document CHEMBL4371017, “Discovery and optimization of pyrazole amides as antagonists of CCR1” (Bioorg Med Chem Lett, 2019).

The IC50 is the concentration that gives 50% inhibition. For orientation: solubility means the concentration that dissolves in the medium under given conditions. Low readings indicate a poorly soluble substance, high ones a readily soluble substance.

The target of data set [1] is T1, C-C chemokine receptor type 1 (Homo sapiens, UniProt P32246).
T1 sequence (P32246 whole entry): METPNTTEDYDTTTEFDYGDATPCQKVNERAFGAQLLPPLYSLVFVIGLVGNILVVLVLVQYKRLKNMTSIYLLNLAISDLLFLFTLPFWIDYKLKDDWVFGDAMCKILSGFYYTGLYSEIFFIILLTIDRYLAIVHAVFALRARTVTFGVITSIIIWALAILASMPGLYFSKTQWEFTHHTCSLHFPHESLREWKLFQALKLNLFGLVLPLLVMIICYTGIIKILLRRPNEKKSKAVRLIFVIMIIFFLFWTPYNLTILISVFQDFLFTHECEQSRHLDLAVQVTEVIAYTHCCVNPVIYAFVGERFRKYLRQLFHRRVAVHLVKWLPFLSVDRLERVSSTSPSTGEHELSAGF
The data set is described as follows: Antagonist activity at recombinant CCR1 (unknown origin) expressed in non-adherent cells co-expressing Galpha16 assessed as inhibition of MIP-1 alpha-induced calcium flux by Fluo-4 NW or Calcium 4 dye based FLIPR TETRA assay. In kind it is functional, cell-based. In a few lines:
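The cells stably co-express CCR1 and Gα16 and were loaded with dye for 1 h at room temperature with probenecid (Method A: Fluo-4 NW; Method B: Calcium 4), then plated at 20,000 cells/well. Compounds were tested at 10 doses from a 3,000 nM top (A 3-fold steps, B 4-fold), in 1% DMSO and HBSS/20 mM HEPES pH 7.4. Preincubation was 1 h at room temperature in the dark (A) or 30 min at 37°C then 30 min at room temperature (B). MIP-1α was added at EC80 and the calcium flux recorded.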
(A change in cytosolic calcium serves as a functional read-out for many receptors and channels.)

The nature of data set [2]: Aqueous solubility of the compound. Particulars: water. In kind it is physicochemical.

Where only a bound is given, the exact number is not on record here.

For `CCC[C@H](NC(=O)c1cnn(-c2ccc(Cl)cc2)c1C)c1cccc(C(F)(F)F)c1F`, the IC50 in data set [1] is 10 nM. The same measure, in the same setting: under `Cc1c(C(=O)NCc2cccc(C(F)(F)F)c2)cnn1-c1ccccc1Cl` stands more than 3000 nM. The same measure, in the same setting: under `Cc1c(C(=O)NCc2cccc(C(F)(F)F)c2)cnn1-c1ccc(Cl)cc1` stands 600 nM; under `Cc1cccc(-n2ncc(C(=O)NCc3cccc(C(F)(F)F)c3)c2C)c1`, more than 3000 nM. Still for that read-out and setting: under `Cc1nn(-c2ccc(Cl)c(Cl)c2)c(C)c1C(=O)NCc1cccc(C(F)(F)F)c1` stands more than 3000 nM. Turning to `COCc1c(C(=O)NCc2cccc(C(F)(F)F)c2)cnn1-c1ccc(Cl)cc1`, the IC50 in data set [1] is more than 3000 nM. Same read-out and setting: under `Cc1c(C(=O)NCc2cccc(C(F)(F)F)c2)cnn1-c1ccc(F)cc1` stands 790 nM. In the case of `Cc1c(C(=O)NCc2cccnc2)cnn1-c1ccc(Cl)cc1`, in data set [1], the IC50 was more than 3000 nM. As for `Cc1c(C(=O)NCc2ccc(S(C)(=O)=O)nc2)cnn1-c1ccc(Cl)c(Cl)c1`, in data set [1], the concentration for half-maximal inhibition (IC50) was more than 3000 nM.

As for `Cc1cc(C(=O)NCc2cccc(C(F)(F)F)c2)c(C)n1-c1ccc(Cl)cc1`, the IC50 in data set [1] is 350 nM. Regarding `Cc1c(C(=O)NCc2cccc(C(N)=O)c2)cnn1-c1ccc(Cl)cc1`, in data set [1], the IC50 was more than 3000 nM. Take `Cc1c(C(=O)NCc2cccc(N)c2)cnn1-c1ccc(Cl)cc1`: the IC50 in data set [1] was more than 3000 nM. The same measure, in the same setting: under `Cc1c(C(=O)NCc2cccc(C(F)(F)F)c2)nnn1-c1ccc(Cl)cc1` stands 2400 nM; under `Cc1nc(C(=O)NCc2cccc(C(F)(F)F)c2)nn1-c1ccc(Cl)cc1`, more than 3000 nM; under `O=C(NCc1cccc(C(F)(F)F)c1)c1cnn(-c2ccc(Cl)cc2)c1CO`, 1200 nM. Turning to `Cc1c(C(=O)NCc2cccc(O)c2)cnn1-c1ccc(Cl)cc1`, the IC50 in data set [1] is more than 3000 nM. As for `Cc1cc(-c2ccc(Cl)cc2)sc1C(=O)NCc1cccc(C(F)(F)F)c1`, in data set [1], the IC50 was 1900 nM. On the same count and under the same terms, as for `Cc1c(C(=O)NCc2cccc(C(F)(F)F)c2)cnn1-c1cccc(Cl)c1`, the figure is more than 3000 nM; as for `Cc1c(C(=O)NCc2cccc(C(F)(F)F)c2)cnn1-c1ccccc1`, more than 3000 nM. Take `Cc1c(C(=O)N[C@@H](C)c2cccc(C(F)(F)F)c2F)cnn1-c1ccc(Cl)cc1`: the IC50 in data set [1] stood at 28 nM. Regarding `Cc1c(C(=O)NCc2ccncc2)cnn1-c1ccc(Cl)cc1`, the 50% inhibitory concentration (IC50) in data set [1] was more than 3000 nM. For the molecule `Cn1c(C(=O)NCc2cccc(C(F)(F)F)c2)cnc1-c1ccc(Cl)cc1`, the IC50 in data set [1] was more than 3000 nM.

Take `Cc1c(C(=O)NCc2cccc(C(F)(F)F)c2)cnn1-c1ccc([N+](=O)[O-])cc1`: the 50% inhibitory concentration (IC50) in data set [1] stood at 960 nM.

As for `Cc1c(C(=O)NCc2cccc(C(F)(F)F)c2)cnn1-c1ccc(Cl)c(Cl)c1`, in data set [1], the half-maximal inhibitory concentration (IC50) worked out at 500 nM. This molecule also gave a solubility in data set [2] of less than 1 µg/mL. Regarding `Cn1cc(C(=O)NCc2cccc(C(F)(F)F)c2)nc1-c1ccc(Cl)cc1`, in data set [1], the IC50 was more than 3000 nM. For `Nc1c(C(=O)NCc2cccc(C(F)(F)F)c2)cnn1-c1ccc(Cl)cc1`, in data set [1], the IC50 was more than 3000 nM. Take `CN(C)c1c(C(=O)NCc2cccc(C(F)(F)F)c2)cnn1-c1ccc(Cl)cc1`: in data set [1], the half-inhibitory concentration (IC50) was more than 3000 nM. Same read-out and setting: as for `Cc1c(C(=O)NCc2ccc(S(C)(=O)=O)cc2)cnn1-c1ccc(Cl)cc1`, the figure is 1700 nM. As to `Cc1c(C(=O)NCc2cccc(S(C)(=O)=O)c2)cnn1-c1ccc(Cl)cc1`, the IC50 in data set [1] amounted to 2100 nM.

As for `CC(C)(O)c1ccc2c(c1)/C(=C\CCN1CC[C@](O)(c3ccc(Cl)cc3)C(C)(C)C1)c1cccnc1CO2`, the IC50 in data set [1] turned out to be 0.8 nM.

Consider `CNS(=O)(=O)c1ccc(CNC(=O)c2cnn(-c3ccc(Cl)cc3)c2C)cc1`, for which, in data set [1], the IC50 was 420 nM. As for `CC[C@H](NC(=O)c1cnn(-c2ccc(Cl)cc2)c1C)c1cccc(C(F)(F)F)c1F`, in data set [1], the IC50 came out at 13 nM. The same measure, in the same setting: as for `Cc1c(C(=O)NCc2cccc(C(F)(F)F)c2)cnn1-c1cccc(C(F)(F)F)c1`, the figure is more than 3000 nM; as for `Cc1c(C(=O)NCc2ccccc2S(C)(=O)=O)cnn1-c1ccc(Cl)cc1`, more than 3000 nM; as for `CCCC(NC(=O)c1cnn(-c2ccc(Cl)cc2)c1C)c1ccc(S(C)(=O)=O)nc1` (stereo not drawn), 47 nM. As for `O=C(NCc1cccc(C(F)(F)F)c1)c1cnn(-c2ccc(Cl)cc2)c1C(F)(F)F`, the IC50 in data set [1] is more than 3000 nM. For `Cc1c(C(=O)NCc2cccc(C(F)(F)F)c2)cnn1Cc1ccccc1`, the IC50 in data set [1] was more than 3000 nM.

On to `Cc1c(C(=O)NCc2ccccn2)cnn1-c1ccc(Cl)cc1`, for which the IC50 in data set [1] is more than 3000 nM. As to `Cc1nc(-c2ccc(Cl)cc2)sc1C(=O)NCc1cccc(C(F)(F)F)c1`, the IC50 in data set [1] is more than 3000 nM.

On to `O=C(NCc1cccc(C(F)(F)F)c1)c1cnn(-c2ccc(Cl)c(Cl)c2)c1`, for which the IC50 in data set [1] was more than 3000 nM. With `CC(C)[C@@H](NC(=O)NCC(C)(C)O)C(=O)N1CC[C@](O)(c2ccc(Cl)cc2)C(C)(C)C1` [BMS-817399], in data set [1], the IC50 came out at 3 nM.

Consider `COc1cc(N2CCN(C(=O)Cn3nc(-c4ncc[nH]4)c4cccnc43)CC2)ccc1Cl` [CCX354], for which the IC50 in data set [1] is 2 nM.
